ChEMBL document CHEMBL1123641, “Antiulcer agents. 2. Gastric antisecretory, cytoprotective, and metabolic properties of substituted imidazo[1,2-a]pyridines and analogues” (J Med Chem, 1987)

Columns and labels:
Assay type in all cases: functional
Canis familiaris [1] = experiment: Antisecretory activity in histamine stimulated dogs at 2 mg/kg dose administered intravenously; conditions: Canis lupus familiaris, route intravenous
Procedure, shortened: (§1)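 Adult mongrel dogs with surgically prepared Heidenhain pouches, acid secretion stimulated with histamine. Compound given intravenously (0.1-5 mg/kg range). Acid output reduction is expressed relative to the nondrug-treated control value in the same animal, each dog serving as its own control. Unless noted otherwise, one dog per compound. ED50 is the iv dose reducing acid output to 50% of control.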

Rattus norvegicus [2] = experiment: Antisecretory activity in pylorus ligated rats at a 40 mg/kg dose administered intraperitoneally; conditions: ip, route intraperitoneal
Procedure, shortened: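 Pylorus-ligated rats, six per compound and eight controls. Compound given intraperitoneally at 40 mg/kg at the time of ligation. Reduction in acid output measured over 4 h.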

Rattus norvegicus [3] = organism: Rattus norvegicus; experiment: Cytoprotective activity in rats against the ethyl alcohol stimulated ulcers measured as effective dose
Procedure, shortened: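 Rats were dosed orally at 1–30 mg/kg, 30 min before an oral challenge of absolute ethanol. Ethanol-induced gastric lesions were scored 1 h later, and an effective dose was estimated.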

Canis familiaris [4] = experiment: Antisecretory activity in histamine stimulated dogs following 5 mg/kg i.v. administration.; conditions: Canis lupus familiaris, route intravenous; procedure, shortened: as §1
Canis familiaris [5] = experiment: Antisecretory activity in histamine stimulated dogs at 8 mg/kg dose administered orally; conditions: Canis lupus familiaris, route oral
Procedure, shortened: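 Heidenhain pouch mongrel dogs, histamine-stimulated acid secretion. Compound given orally at 2–8 mg/kg. Reduction in acid output is relative to the same animal's own nondrug control, since histamine response depends on pouch size. Usually a single dog per compound. Oral ED50 is the dose reducing acid output to 50% of control.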

| Compound | inhibition in vivo at 2 mg/kg (Canis familiaris [1]) [%] | inhibition in vivo at 40 mg/kg (Rattus norvegicus [2]) [%] | ED50 (Rattus norvegicus [3]) [mg/kg] | inhibition in vivo at 5 mg/kg (Canis familiaris [4]) [%] | inhibition in vivo at 8 mg/kg (Canis familiaris [5]) [%] |
| --- | --- | --- | --- | --- | --- |
| Cc1nc2c(OCc3ccccc3)cccn2c1NC=O | 3 | 49 | 10 |  |  |
| CNC(=O)Nc1c(C)nc2c(OCc3ccccc3)cccn12 |  | 22 | 3.5 | 27 |  |
| Cc1ccn2c(C)c(C)nc2c1OCc1ccccc1 | 70 | 92 | 16 |  | 35 |
| Cc1nc2c(NCc3ccccc3)cccn2c1N | 98 | 84 | 9.6 |  | 89 |
| Cc1nc2c(CCc3ccccc3)nccn2c1N |  |  |  | 18 |  |
| Cc1nc2c(OCc3ccccc3)cccn2c1CCN | 6 | 63 |  |  | 9 |
| Cc1nc2c(OCc3ccccc3)cccn2c1/N=C/N(C)C | 12 | 64 | 9.8 |  | 0 |
| CNc1c(C)nc2c(OCc3ccccc3)cccn12 |  | 55 | 9.8 |  |  |
| Cc1nc2c(OCc3ccccc3)cccn2c1N(C)C | 85 | 76 | 2.8 |  | 72 |
| Cc1nc2c(OCc3ccccc3)ccc(C)n2c1C | 13 | 26 | 8 |  |  |
| Cc1nc2c(OCc3ccc(C(F)(F)F)cc3)cccn2c1N | 0 | 78 | 6.5 |  | 8 |
| CCCc1nc2c(OCc3ccccc3)cccn2c1N | 45 | 31 |  |  | 0 |
| Cc1nc2ccc(CCc3ccccc3)cn2c1N | 6 | 52 | 5.7 |  | 0 |
| Cc1nc2c(Oc3ccccc3)cccn2c1N | 40 | 34 | 5 |  | 19 |
| Cc1cc(OCc2ccccc2)c2nc(C)c(N)n2c1 | 46 | 65 | 2.3 |  | 50 |
| COC(=O)Nc1c(C)nc2c(OCc3ccccc3)cccn12 |  | 0 |  |  |  |
| CCCNc1c(C)nc2c(OCc3ccccc3)cccn12 | 12 | 99 | 5.3 |  | 68 |
| Cc1nc2n(c1CC#N)CCCC2OCc1ccccc1 (configuration not stated) |  | 44 |  | 0 |  |
| CCCCc1nc2c(OCc3ccccc3)cccn2c1N | 45 | 26 | 7.5 |  | 0 |
| Cc1nc2c(SCc3ccccc3)cccn2c1N | 0 | 0 | 5.7 |  | 11 |
| Cc1nc2c(OCCc3ccccc3)cccn2c1N | 39 | 56 | 5.2 |  | 39 |
| Cc1nc2c(OCc3ccccn3)cccn2c1N |  | 16 | 2.3 |  | 15 |
| CC(=O)Nc1c(C)nc2c(OCc3ccccc3)cccn12 | 24 | 93 | 4.6 |  | 44 |
| Cc1nc2cc(CCc3ccccc3)ccn2c1N | 17 | 50 | 5.2 |  | 0 |
| Cc1nc2c(CCc3ccccc3)cccn2c1O | 0 | 32 | 9.6 |  |  |
| CC(C)c1nc2c(OCc3ccccc3)cccn2c1N | 24 | 0 | 2.7 |  | 0 |
